What was measured:
[1] = Lipophilicity, log p at pH 7.5; format: physicochemical; conditions: buffer
In short: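 RP-HPLC on a C18 column with methanol/0.1 M phosphate buffer pH 7.5 (60/40) at 1 mL/min. Samples were dissolved in methanol. log P7.5 was estimated by comparing retention time with that of reference compounds of known log P.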

[2] = Displacement of [3H]flumazenil from central benzodiazepine receptor in rat brain cortex membrane; format: cell membranes
In short: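 Rat brain cortex membranes (100-150 µg protein) were incubated in triplicate at 25 °C for 45 min with [3H]flumazenil (2 nM) and 7 ligand concentrations (10^-10 to 10^-5 M). Nonspecific binding was set with flumazenil 20 µM. Assays were filtered, washed with ice-cold Tris/HCl pH 7.4 and counted. Ki was derived from IC50 by Cheng-Prusoff.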

Kidney [3] = test: Biodistribution in Sprague-Dawley rat kidney assessed per gram of tissue at 1 MBq, iv after 0.25 hrs; format: ADME, organism-based; conditions: in vivo
In short: (§1)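 Male SD rats aged 8-10 weeks got 1 MBq [18F]tracer by tail vein in 0.1 mL. Groups of n = 4 were killed (CO2, then cervical fracture) at 0.25, 0.5, 1 and 4 h. Organs were weighed and gamma counted against a diluted standard of the injectate. Results are %ID per gram wet tissue, mean with standard deviation.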

Kidney [4] = test: Biodistribution in Sprague-Dawley rat kidney assessed per gram of tissue at 1 MBq, iv after 0.5 hrs; format: ADME, organism-based; conditions: in vivo; in short: as §1
Kidney [5] = test: Biodistribution in Sprague-Dawley rat kidney assessed per gram of tissue at 1 MBq, iv after 1 hr; format: ADME, organism-based; conditions: in vivo; in short: as §1
Kidney [6] = test: Biodistribution in Sprague-Dawley rat kidney assessed per gram of tissue at 1 MBq, iv after 4 hrs; format: ADME, organism-based; conditions: in vivo; in short: as §1
Heart [7] = test: Biodistribution in Sprague-Dawley rat heart assessed per gram of tissue at 1 MBq, iv after 0.25 hrs; format: ADME, organism-based; conditions: in vivo; in short: as §1
Heart [8] = test: Biodistribution in Sprague-Dawley rat heart assessed per gram of tissue at 1 MBq, iv after 0.5 hrs; format: ADME, organism-based; conditions: in vivo; in short: as §1
Heart [9] = test: Biodistribution in Sprague-Dawley rat heart assessed per gram of tissue at 1 MBq, iv after 1 hr; format: ADME, organism-based; conditions: in vivo; in short: as §1
Heart [10] = test: Biodistribution in Sprague-Dawley rat heart assessed per gram of tissue at 1 MBq, iv after 4 hrs; format: ADME, organism-based; conditions: in vivo; in short: as §1
Lung [11] = test: Biodistribution in Sprague-Dawley rat lungs assessed per gram of tissue at 1 MBq, iv after 0.25 hrs; format: ADME, organism-based; conditions: in vivo; in short: as §1
Lung [12] = test: Biodistribution in Sprague-Dawley rat lungs assessed per gram of tissue at 1 MBq, iv after 0.5 hrs; format: ADME, organism-based; conditions: in vivo; in short: as §1
Lung [13] = test: Biodistribution in Sprague-Dawley rat lungs assessed per gram of tissue at 1 MBq, iv after 1 hr; format: ADME, organism-based; conditions: in vivo; in short: as §1
Lung [14] = test: Biodistribution in Sprague-Dawley rat lungs assessed per gram of tissue at 1 MBq, iv after 4 hrs; format: ADME, organism-based; conditions: in vivo; in short: as §1
Spleen [15] = test: Biodistribution in Sprague-Dawley rat spleen assessed per gram of tissue at 1 MBq, iv after 0.25 hrs; format: ADME, organism-based; conditions: in vivo; in short: as §1
Spleen [16] = test: Biodistribution in Sprague-Dawley rat spleen assessed per gram of tissue at 1 MBq, iv after 0.5 hrs; format: ADME, organism-based; conditions: in vivo; in short: as §1
Spleen [17] = test: Biodistribution in Sprague-Dawley rat spleen assessed per gram of tissue at 1 MBq, iv after 1 hr; format: ADME, organism-based; conditions: in vivo; in short: as §1
Spleen [18] = test: Biodistribution in Sprague-Dawley rat spleen assessed per gram of tissue at 1 MBq, iv after 4 hrs; format: ADME, organism-based; conditions: in vivo; in short: as §1
Liver [19] = test: Biodistribution in Sprague-Dawley rat liver assessed per gram of tissue at 1 MBq, iv after 0.25 hrs; format: ADME, organism-based; conditions: in vivo; in short: as §1
Liver [20] = test: Biodistribution in Sprague-Dawley rat liver assessed per gram of tissue at 1 MBq, iv after 0.5 hrs; format: ADME, organism-based; conditions: in vivo; in short: as §1
Liver [21] = test: Biodistribution in Sprague-Dawley rat liver assessed per gram of tissue at 1 MBq, iv after 1 hr; format: ADME, organism-based; conditions: in vivo; in short: as §1
Liver [22] = test: Biodistribution in Sprague-Dawley rat liver assessed per gram of tissue at 1 MBq, iv after 4 hrs; format: ADME, organism-based; conditions: in vivo; in short: as §1
Adrenal [23] = test: Biodistribution in Sprague-Dawley rat adrenals assessed per gram of tissue at 1 MBq, iv after 0.25 hrs; format: ADME, organism-based, Adrenal tissue; conditions: in vivo; in short: as §1
Adrenal [24] = test: Biodistribution in Sprague-Dawley rat adrenals assessed per gram of tissue at 1 MBq, iv after 0.5 hrs; format: ADME, organism-based, Adrenal tissue; conditions: in vivo; in short: as §1
Adrenal [25] = test: Biodistribution in Sprague-Dawley rat adrenals assessed per gram of tissue at 1 MBq, iv after 1 hr; format: ADME, organism-based, Adrenal tissue; conditions: in vivo; in short: as §1
Adrenal [26] = test: Biodistribution in Sprague-Dawley rat adrenals assessed per gram of tissue at 1 MBq, iv after 4 hrs; format: ADME, organism-based, Adrenal tissue; conditions: in vivo; in short: as §1
[27] = Biodistribution in Sprague-Dawley rat testis assessed per gram of tissue at 1 MBq, iv after 0.25 hrs; format: ADME, organism-based; conditions: in vivo; in short: as §1
[28] = Biodistribution in Sprague-Dawley rat testis assessed per gram of tissue at 1 MBq, iv after 0.5 hrs; format: ADME, organism-based; conditions: in vivo; in short: as §1
[29] = Biodistribution in Sprague-Dawley rat testis assessed per gram of tissue at 1 MBq, iv after 1 hr; format: ADME, organism-based; conditions: in vivo; in short: as §1
[30] = Biodistribution in Sprague-Dawley rat testis assessed per gram of tissue at 1 MBq, iv after 4 hrs; format: ADME, organism-based; conditions: in vivo; in short: as §1
Blood [31] = test: Biodistribution in Sprague-Dawley rat blood at 1 MBq, iv after 1 hr; format: ADME, organism-based; conditions: in vivo
In short: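 Male SD rats, 8-10 weeks old, given 1 MBq [18F]radiotracer by tail-vein injection in 0.1 mL. Groups of 4 killed (CO2, then cervical fracture) at 0.25, 0.5, 1 and 4 h post-injection. Tissues weighed and gamma-counted against a diluted standard of the injected solution. Activity expressed as %ID per gram wet tissue.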

Blood [32] = test: Biodistribution in Sprague-Dawley rat blood at 1 MBq, iv after 0.25 hrs; format: ADME, organism-based; conditions: in vivo; in short: as §1
Blood [33] = test: Biodistribution in Sprague-Dawley rat blood at 1 MBq, iv after 4 hrs; format: ADME, organism-based; conditions: in vivo; in short: as §1
Femur [34] = test: Biodistribution in Sprague-Dawley rat femur at 1 MBq, iv after 0.25 hrs; format: ADME, organism-based; conditions: in vivo; in short: as §1
Femur [35] = test: Biodistribution in Sprague-Dawley rat femur at 1 MBq, iv after 4 hrs; format: ADME, organism-based; conditions: in vivo; in short: as §1
[36] = Metabolic stability in Sprague-Dawley rat plasma assessed as drug remaining at 30 MBq after 0.25 hrs by Radio-HPLC analysis; format: ADME, cell-free; conditions: read-out: Stability
In short: (§2)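 Rats received 30 MBq tracer and were sampled at 0.25, 0.5, 1 and 4 h. Plasma was diluted with water containing unlabeled carrier and KF and injected directly. Frontal cortex or olfactory bulb was sonicated in acetonitrile/water 1:1 with carrier and KF, centrifuged, and the supernatant diluted. Radio-HPLC used a precolumn switched to C18 with a CH3CN/0.05 M sodium acetate pH 5.5 gradient. Result is % parent remaining.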

[37] = Metabolic stability in Sprague-Dawley rat frontal cortex assessed as drug remaining at 30 MBq after 0.25 hrs by Radio-HPLC analysis; format: ADME, tissue-based; conditions: read-out: Stability; in short: as §2
[38] = Metabolic stability in Sprague-Dawley rat frontal cortex assessed as drug remaining at 30 MBq after 4 hrs by Radio-HPLC analysis; format: ADME, tissue-based; conditions: read-out: Stability; in short: as §2
[39] = Ratio of drug level in olfactory bulb to blood in Sprague-Dawley rat at 1 MBq, iv; format: ADME
In short: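 Same rat biodistribution as above: 1 MBq iv by tail vein, n = 4 per time point, 0.25-4 h, gamma counting as %ID/g. Ratio is the olfactory bulb radioactivity concentration divided by the blood concentration at each time.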

[40] = Metabolic stability in Sprague-Dawley rat plasma assessed as drug remaining at 30 MBq after 4 hrs by Radio-HPLC analysis; format: ADME, cell-free; conditions: read-out: Stability; in short: as §2
[41] = Metabolic stability in Sprague-Dawley rat olfactory bulb assessed as drug remaining at 30 MBq after 0.25 hrs by Radio-HPLC analysis; format: ADME, tissue-based; conditions: read-out: Stability; in short: as §2
[42] = Metabolic stability in Sprague-Dawley rat olfactory bulb assessed as drug remaining at 30 MBq after 4 hrs by Radio-HPLC analysis; format: ADME, tissue-based; conditions: read-out: Stability; in short: as §2

Compound | logD [1] | Ki [2] [µM] | Drug uptake (Kidney [3]) [%ID] | Drug uptake (Kidney [4]) [%ID] | Drug uptake (Kidney [5]) [%ID] | Drug uptake (Kidney [6]) [%ID] | Drug uptake (Heart [7]) [%ID] | Drug uptake (Heart [8]) [%ID] | Drug uptake (Heart [9]) [%ID] | Drug uptake (Heart [10]) [%ID] | Drug uptake (Lung [11]) [%ID] | Drug uptake (Lung [12]) [%ID] | Drug uptake (Lung [13]) [%ID] | Drug uptake (Lung [14]) [%ID] | Drug uptake (Spleen [15]) [%ID] | Drug uptake (Spleen [16]) [%ID] | Drug uptake (Spleen [17]) [%ID] | Drug uptake (Spleen [18]) [%ID] | Drug uptake (Liver [19]) [%ID] | Drug uptake (Liver [20]) [%ID] | other results
CCN(CC)C(=O)Cc1c(-c2ccc(OCCCF)cc2)nn2c(C)cc(C)nc12 | 3.2 | > 5 |  |  |  |  |  |  |  |  |  |  |  |  |  |  |  |  |  |  | 
CCN(CC)C(=O)Cc1c(-c2ccc(OCCC[18F])cc2)nn2c(C)cc(C)nc12 |  |  | 5.5 | 4.9 | 4.7 | 3.2 | 9 | 9 | 8.7 | 5.8 | 20 | 12.4 | 7.1 | 3.3 | 5.5 | 5.5 | 5.1 | 3.6 | 1.08 | 0.98 | Drug uptake (Liver [21]): 0.69 %ID; Drug uptake (Liver [22]): 0.38 %ID; Drug uptake (Adrenal [23]): 8 %ID; Drug uptake (Adrenal [24]): 7.9 %ID; Drug uptake (Adrenal [25]): 11 %ID; Drug uptake (Adrenal [26]): 12.2 %ID; Drug uptake [27]: 0.27 %ID; Drug uptake [28]: 0.28 %ID; Drug uptake [29]: 0.32 %ID; Drug uptake [30]: 0.43 %ID; Drug uptake (Blood [31]): 0.1 % ID/g; Drug uptake (Blood [32]): 0.3 % ID/g; Drug uptake (Blood [33]): 0.1 % ID/g; Drug uptake (Femur [34]): 0.6 % ID/g; Drug uptake (Femur [35]): 2.2 % ID/g; remaining at 0.25 h [36]: 10%; remaining at 0.25 h [37]: 55%; remaining at 4 h [38]: 30%
CCN(CC)C(=O)Cc1c(-c2ccc(OCC[18F])cc2)nn2c(C)cc(C)nc12 [DPA-714 F-18] |  |  | 3.8 | 3.6 | 3.5 | 2.4 | 5.8 | 5.6 | 6.4 | 4.3 | 14.6 | 8.8 | 5.7 | 2.8 | 4.6 | 4.7 | 4.5 | 3.9 | 0.63 | 0.54 | Drug uptake (Liver [21]): 0.4 %ID; Drug uptake (Liver [22]): 0.29 %ID; Drug uptake (Adrenal [23]): 5.6 %ID; Drug uptake (Adrenal [24]): 6.6 %ID; Drug uptake (Adrenal [25]): 7.8 %ID; Drug uptake (Adrenal [26]): 9.7 %ID; Drug uptake [27]: 0.18 %ID; Drug uptake [28]: 0.21 %ID; Drug uptake [29]: 0.27 %ID; Drug uptake [30]: 0.35 %ID; Drug uptake (Blood [31]): 0.1 % ID/g; Kp [39]: 2; Drug uptake (Femur [34]): 0.4 % ID/g; Drug uptake (Femur [35]): 0.7 % ID/g; remaining at 4 h [40]: < 1%; remaining at 0.25 h [37]: 55%; remaining at 4 h [38]: 10%; remaining at 0.25 h [41]: 80%; remaining at 4 h [42]: 40%
CCN(CC)C(=O)Cc1c(-c2ccc(OCCF)cc2)nn2c(C)cc(C)nc12 [DPA-714] | 2.5 | > 5 |  |  |  |  |  |  |  |  |  |  |  |  |  |  |  |  |  |  | 

Source: ChEMBL document CHEMBL1155010, “Synthesis and biological evaluation of substituted [18F]imidazo[1,2-a]pyridines and [18F]pyrazolo[1,5-a]pyrimidines for the study of the peripheral benzodiazepine receptor using positron emission tomography” (J Med Chem, 2008)
